From ChEMBL document CHEMBL1806372, “Cytotoxic ring A-modified steroid analogues derived from Grundmann's ketone” (Eur J Med Chem, 2011)

Tests used:
Type in all cases: functional
[1] = tested on: RXF 393; experiment: Growth inhibition of human RXF393 cells assessed as cell growth at 10^-5 M after 48 hrs by sulforhodamine B assay; conditions: RXF 393, 48 h, read-out: Activity
Summary of the method: (§1)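 NCI-60 single high-dose screen run under the NCI protocol. Cells were incubated with compound at 10^-5 M for 48 h. The end point was determined by sulforhodamine B protein staining. Results are reported as percent growth of treated cells relative to untreated control cells.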

[2] = tested on: MOLT-4; experiment: Growth inhibition of human MOLT4 cells assessed as cell growth at 10^-5 M after 48 hrs by sulforhodamine B assay; conditions: MOLT-4, 48 h, read-out: Activity; summary of the method: as §1
[3] = tested on: SK-MEL-5; experiment: Growth inhibition of human SK-MEL-5 cells assessed as cell growth at 10^-5 M after 48 hrs by sulforhodamine B assay; conditions: SK-MEL-5, 48 h, read-out: Activity
Summary of the method: (§2)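 NCI 60-cell panel single-dose screen under the NCI protocol. Cells are exposed to compound at one concentration (10^-5 M) for 48 h. The end point is protein staining with sulforhodamine B. Each line is reported as percent growth of treated cells relative to untreated control cells.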

[4] = tested on: T47D; experiment: Growth inhibition of human T47D cells assessed as cell growth at 10^-5 M after 48 hrs by sulforhodamine B assay; conditions: read-out: Activity; summary of the method: as §2
[5] = tested on: OVCAR-4; experiment: Growth inhibition of human OVCAR4 cells assessed as cell growth at 10^-5 M after 48 hrs by sulforhodamine B assay; conditions: OVCAR-4, 48 h, read-out: Activity; summary of the method: as §1
[6] = tested on: NCI/ADR-RES; experiment: Growth inhibition of human NCI/ADR-RES cells assessed as cell growth at 10^-5 M after 48 hrs by sulforhodamine B assay; conditions: read-out: Activity; summary of the method: as §1
[7] = tested on: COLO 205; experiment: Growth inhibition of human COLO205 cells assessed as cell growth at 10^-5 M after 48 hrs by sulforhodamine B assay; conditions: COLO 205, 48 h, read-out: Activity
Summary of the method: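 NCI 60-cell panel single high-dose screen: compound applied at 10^-5 M for 48 h, endpoint by sulforhodamine B protein-binding dye. Values reported as growth percent of treated cells relative to untreated control cells.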

[8] = tested on: MCF7; experiment: Growth inhibition of human MCF7 cells assessed as cell growth at 10^-5 M after 48 hrs by sulforhodamine B assay; conditions: MCF7, 48 h, read-out: Activity; summary of the method: as §1
[9] = tested on: NCI/ADR-RES; experiment: Growth inhibition of human NCI/ADR-RES cells after 48 hrs by sulforhodamine B assay
Summary of the method: (§3)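 GI50, TGI and LC50 were derived from log concentration versus % growth inhibition curves for each cell line. GI50 is the concentration giving a 50% decrease in net cell growth. Insensitive lines are reported as greater than the highest concentration.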

[10] = tested on: SNB-19; experiment: Growth inhibition of human SNB19 cells after 48 hrs by sulforhodamine B assay; conditions: SNB-19, 48 h
Summary of the method: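 NCI 60-cell panel five-dose assay. GI50, TGI and LC50 are derived from log concentration versus % growth inhibition curves. Cell lines insensitive at the top concentration are given a ">" prefix.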

[11] = tested on: HCT-116; experiment: Cytotoxicity against human HCT116 cells after 48 hrs by sulforhodamine B assay; conditions: HCT-116, 48 h, read-out: LC50 (the source's name)
Summary of the method: (§4)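 NCI 60 human tumour cell line panel run to the NCI protocol. GI50, TGI and LC50 come from log concentration vs % growth inhibition curves for each cell line. Lines insensitive at the top concentration are reported with ">".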

[12] = tested on: OVCAR-3; experiment: Growth inhibition of human OVCAR3 cells after 48 hrs by sulforhodamine B assay; conditions: OVCAR-3, 48 h; summary of the method: as §3
[13] = tested on: SF-539; experiment: Growth inhibition of human SF539 cells after 48 hrs by sulforhodamine B assay; conditions: SF-539, 48 h; summary of the method: as §3
[14] = tested on: SR; experiment: Cytotoxicity against human SR cells after 48 hrs by sulforhodamine B assay; conditions: read-out: LC50 (the source's name)
[15] = Cytotoxicity against human Hs 578T cells after 48 hrs by sulforhodamine B assay; conditions: read-out: LC50 (the source's name); summary of the method: as §4
[16] = tested on: HT-29; experiment: Growth inhibition of human HT-29 cells after 48 hrs by sulforhodamine B assay; conditions: HT-29, 48 h
Summary of the method: (§5)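 From log concentration versus % growth curves, GI50 (50% decrease in net growth), TGI (total growth inhibition) and LC50 (net 50% loss of initial cells) are derived for each line.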

[17] = tested on: SK-MEL-5; experiment: Growth inhibition of human SK-MEL-5 cells after 48 hrs by sulforhodamine B assay; conditions: SK-MEL-5, 48 h; summary of the method: as §3
[18] = tested on: HOP-92; experiment: Growth inhibition of human HOP92 cells after 48 hrs by sulforhodamine B assay; conditions: HOP-92, 48 h; summary of the method: as §5
[19] = tested on: KM12; experiment: Growth inhibition of human KM12 cells after 48 hrs by sulforhodamine B assay; conditions: KM12, 48 h; summary of the method: as §5
[20] = tested on: SW-620; experiment: Cytotoxicity against human SW620 cells after 48 hrs by sulforhodamine B assay; conditions: SW-620, 48 h, read-out: LC50 (the source's name)
[21] = tested on: MDA-MB-435; experiment: Growth inhibition of human MDA-MB-435 cells after 48 hrs by sulforhodamine B assay; conditions: MDA-MB-435, 48 h; summary of the method: as §3
[22] = tested on: DU-145; experiment: Cytotoxicity against human DU145 cells after 48 hrs by sulforhodamine B assay; conditions: DU-145, 48 h, read-out: LC50 (the source's name); summary of the method: as §4
[23] = tested on: NCI-H522; experiment: Cytotoxicity against human NCI-H522 cells after 48 hrs by sulforhodamine B assay; conditions: NCI-H522, 48 h, read-out: LC50 (the source's name); summary of the method: as §4
[24] = Growth inhibition of human Hs 578T cells after 48 hrs by sulforhodamine B assay; summary of the method: as §5
[25] = tested on: UO-31; experiment: Cytotoxicity against human UO31 cells after 48 hrs by sulforhodamine B assay; conditions: UO-31, 48 h, read-out: LC50 (the source's name)
[26] = tested on: SK-OV-3; experiment: Cytotoxicity against human SKOV3 cells after 48 hrs by sulforhodamine B assay; conditions: SK-OV-3, 48 h, read-out: LC50 (the source's name); summary of the method: as §4
[27] = tested on: RXF 393; experiment: Growth inhibition of human RXF393 cells after 48 hrs by sulforhodamine B assay; conditions: RXF 393, 48 h; summary of the method: as §3
[28] = tested on: BT-549; experiment: Growth inhibition of human BT549 cells after 48 hrs by sulforhodamine B assay; conditions: BT-549, 48 h; summary of the method: as §5
[29] = tested on: MDA-MB-468; experiment: Growth inhibition of human MDA-MB-468 cells after 48 hrs by sulforhodamine B assay; conditions: MDA-MB-468, 48 h; summary of the method: as §3
[30] = tested on: HL-60(TB); experiment: Growth inhibition of human HL-60(TB) cells after 48 hrs by sulforhodamine B assay; conditions: HL-60, 48 h
[31] = tested on: RPMI-8226; experiment: Cytotoxicity against human RPMI8226 cells after 48 hrs by sulforhodamine B assay; conditions: RPMI-8226, 48 h, read-out: LC50 (the source's name); summary of the method: as §4
[32] = tested on: HCT-15; experiment: Cytotoxicity against human HCT15 cells after 48 hrs by sulforhodamine B assay; conditions: HCT-15, 48 h, read-out: LC50 (the source's name); summary of the method: as §4

SMILES: CC(C)CCC[C@@H](C)[C@H]1CC[C@H]2[C@@H]3CCN4C(=O)CCC(=O)N4[C@@H]3CC[C@]12C
- growth at 10 µM [1]: 102%
- growth at 10 µM [2]: 87.2%
- growth at 10 µM [3]: 96.4%
- growth at 10 µM [4]: 64.4%
- growth at 10 µM [5]: 103%
- growth at 10 µM [6]: 94.6%
- growth at 10 µM [7]: 90.3%
- growth at 10 µM [8]: 88.5%

SMILES: CC(C)CCC[C@@H](C)[C@H]1CC[C@H]2C3=CC[C@@H]4C(=O)C=CC(=O)[C@@H]4[C@@H]3CC[C@]12C
- GI50 [9]: 275 nM
- GI50 [10]: 654 nM
- TGI [10]: > 100000 nM
- CC50 [11]: > 3910 nM
- GI50 [12]: 502 nM
- TGI [12]: > 100000 nM
- GI50 [13]: 478 nM
- CC50 [14]: > 100000 nM
- CC50 [15]: > 100000 nM
- GI50 [16]: 839 nM
- TGI [16]: > 100000 nM
- GI50 [17]: 309 nM
- TGI [17]: 1000 nM
- GI50 [18]: 28 nM
- TGI [18]: 86 nM
- growth at 10 µM [1]: -66.6%
- growth at 10 µM [2]: 10.4%
- growth at 10 µM [3]: -3.37%
- growth at 10 µM [4]: -18.9%
- GI50 [19]: 338 nM
- TGI [19]: > 100000 nM
- growth at 10 µM [5]: -9.33%
- CC50 [20]: > 100000 nM
- GI50 [21]: 229 nM
- TGI [21]: 997 nM
- CC50 [22]: > 100000 nM
- CC50 [23]: > 100000 nM
- GI50 [24]: 817 nM
- TGI [24]: > 100000 nM
- CC50 [25]: > 1750 nM
- growth at 10 µM [6]: 7.87%
- CC50 [26]: > 100000 nM
- GI50 [27]: 201 nM
- TGI [27]: 995 nM
- GI50 [28]: 427 nM
- TGI [28]: 2550 nM
- growth at 10 µM [7]: 12.4%
- GI50 [29]: 215 nM
- TGI [29]: 462 nM
- growth at 10 µM [8]: 8.65%
- GI50 [30]: 153 nM
- CC50 [31]: > 100000 nM
- CC50 [32]: > 100000 nM

SMILES: CC(C)CCC[C@@H](C)[C@H]1CC[C@H]2C3=CCn4c(=O)ccc(=O)n4[C@@H]3CC[C@]12C
- GI50 [9]: 417 nM
- TGI [9]: 1900 nM
- GI50 [10]: 1520 nM
- TGI [10]: 3020 nM
- CC50 [11]: 594 nM
- GI50 [12]: 861 nM
- TGI [12]: 2110 nM
- GI50 [13]: 1470 nM
- TGI [13]: 2890 nM
- CC50 [14]: > 100000 nM
- CC50 [15]: > 100000 nM
- GI50 [16]: 616 nM
- TGI [16]: 2070 nM
- GI50 [17]: 563 nM
- TGI [17]: 1830 nM
- GI50 [18]: 175 nM
- TGI [18]: 1030 nM
- growth at 10 µM [1]: -76%
- growth at 10 µM [2]: -23.6%
- growth at 10 µM [3]: -79.3%
- growth at 10 µM [4]: -75.2%
- GI50 [19]: 443 nM
- TGI [19]: 1510 nM
- growth at 10 µM [5]: -32.4%
- CC50 [20]: 5330 nM
- GI50 [21]: 354 nM
- TGI [21]: 1780 nM
- CC50 [22]: 4890 nM
- CC50 [23]: 1540 nM
- GI50 [24]: 1800 nM
- TGI [24]: 4790 nM
- CC50 [25]: 4190 nM
- growth at 10 µM [6]: -28.8%
- CC50 [26]: 5470 nM
- GI50 [27]: 952 nM
- TGI [27]: 2300 nM
- GI50 [28]: 312 nM
- TGI [28]: 876 nM
- growth at 10 µM [7]: -93.1%
- GI50 [29]: 628 nM
- TGI [29]: 2560 nM
- growth at 10 µM [8]: -92.5%
- GI50 [30]: 113 nM
- TGI [30]: 490 nM
- CC50 [31]: > 100000 nM
- CC50 [32]: > 100000 nM
